Reference: ChEMBL document CHEMBL1124464, “Peripherally acting enkephalin analogues. 2. Polar tri- and tetrapeptides” (1989)

Tests used:
Format in all cases: functional
[1] = tested on: Mus musculus; assay: Antinociceptive activity of subcutaneously administered compound in phenyl-p-benzoquinone induced writhing mice
Summary of the method: (§1)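 Groups of five to six female CD1 mice given drug subcutaneously (10 mL kg-1) 30 min before ip phenyl-p-benzoquinone 2.5 mg kg-1. Writhes (abdominal constrictions/hind-limb extensions) counted over 2.5 min from 10 min post-PBQ. ED50, the dose giving 50% fewer writhes than vehicle, from linear regression.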

[2] = species on record: Mus musculus; assay: Dose ratio in the presence and absence of the peripheral opioid antagonist in N-methyl-nalorphine in AA writhing mice
Summary of the method: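 Acetic acid (0.6%, ip) writhing in male TFW mice; N-methylnalorphine 11.5 mg kg-1 ip 20 min before subcutaneous agonist. Writhes counted 5 min from 15 min post-irritant. Dose ratio taken as the shift between parallel regression lines with and without antagonist.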

[3] = species on record: Cavia porcellus; assay: Inhibition of electrically induced contractions on the guinea pig ileum; details: read-out: ED50 (the source's name)
Summary of the method: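 Guinea pig ileum contractions evoked by coaxial stimulation at 0.1 Hz, 0.5-ms pulses, supramaximal voltage, recorded isometrically; dose-response curves built with 15-min washout between doses.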

[4] = tested on: Mus musculus; assay: (§2) Antinociceptive activity in the hot plate test (central activity) in rodents, when compound administered subcutaneously at 50 mg
Summary of the method: (§3)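 Male CFLP mice (Hacking and Churchill), groups of five to six, dosed sc at 10 mL kg-1 and placed on a copper surface held at 55 °C. Signs of discomfort (paw licking/shaking, jumping) were scored, with a 30-s cut-off. ED50 is the dose doubling response latency versus vehicle, estimated by parallel-line probit analysis.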

[5] = tested on: Mus musculus; assay: Antinociceptive activity of subcutaneously administered compound in acetic acid (AA) induced writhing mice; details: sc
Summary of the method: (§4)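 Male TFW mice, groups of five to six, given drug subcutaneously (10 mL kg-1), then ip acetic acid 0.6% at 25 mL kg-1. Writhes counted for 5 min beginning 15 min after acetic acid. ED50 = dose reducing writhes 50% versus vehicle, by linear regression.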

[6] = tested on: Mus musculus; assay: Antinociceptive activity of perorally administered compound (20 mg) in phenyl-p-benzoquinone induced writhing mice
Summary of the method: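 Female CD1 mice (Charles River), groups of five to six, dosed orally by blunt intragastric needle (10 mL kg-1) 30 min before ip PBQ at 2.5 mg kg-1. Abdominal constrictions/hind-limb extensions were counted over 2.5 min starting 10 min after PBQ. ED50 is the dose halving writhes versus vehicle, estimated by linear regression.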

[7] = tested on: Rodentia sp.; assay: Antinociceptive activity in the hot plate test (central activity) in rodents, when compound administered subcutaneously at 10 mg
Summary of the method: (§5)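 Male CFLP mice, groups of five to six, placed on a copper surface held at 55 °C; latency to paw licking/shaking or jumping recorded, 30-s cut-off. Drug given subcutaneously at 10 mL kg-1. ED50 = dose doubling response latency versus vehicle, by parallel-line probit analysis.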

[8] = tested on: Rodentia sp.; assay: Antinociceptive activity in the hot plate test (central activity) in rodents, when compound administered subcutaneously at; details: sc; summary of the method: as §3
[9] = tested on: Mus musculus; assay: Antinociceptive activity of perorally administered compound in phenyl-p-benzoquinone induced writhing mice; details: po
Summary of the method: (§6)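 Female CD1 mice, groups of five to six, dosed orally by blunt intragastric needle (10 mL kg-1) 30 min before ip phenyl-p-benzoquinone 2.5 mg kg-1. Abdominal constrictions/hind-limb extensions counted over 2.5 min starting 10 min after PBQ. ED50 = dose halving writhes versus vehicle, by linear regression.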

[10] = tested on: Mus musculus; assay: Antinociceptive activity of subcutaneously administered compound (30 mg) in acetic acid (AA) induced writhing mice; summary of the method: as §4
[11] = tested on: Mus musculus; assay: Antinociceptive activity of subcutaneously administered compound (1 mg) in phenyl-p-benzoquinone induced writhing mice; summary of the method: as §1
[12] = tested on: Rodentia sp.; assay: Antinociceptive activity in the hot plate test (central activity) in rodents, when compound administered subcutaneously at 100 mg; summary of the method: as §5
[13] = tested on: Mus musculus; assay: Antinociceptive activity of subcutaneously administered compound (100 mg) in acetic acid (AA) induced writhing mice; summary of the method: as §4
[14] = tested on: Rodentia sp.; assay: as §2; summary of the method: as §5
[15] = tested on: Mus musculus; assay: Antinociceptive activity of perorally administered compound (50 mg) in phenyl-p-benzoquinone induced writhing mice; summary of the method: as §6
[16] = tested on: Rodentia sp.; assay: Antinociceptive activity in the hot plate test (central activity) in rodents, when compound administered subcutaneously at 20 mg; summary of the method: as §5
[17] = tested on: Mus musculus; assay: Antinociceptive activity of subcutaneously administered compound (20 mg) in acetic acid (AA) induced writhing mice; summary of the method: as §4
[18] = tested on: Mus musculus; assay: Antinociceptive activity of subcutaneously administered compound (3 mg) in acetic acid (AA) induced writhing mice; summary of the method: as §4
[19] = Mus musculus, sc, read-out: ED50

Compound | ED50 [1, 19] | Ratio [2] | EC50 [3] | ED50 [5] | Inhibition [6] | other results
CC(=O)O.CCN(CCc1ccc(Cl)c(Cl)c1)C(=O)CNC(=O)[C@@H](CCCN=C(N)N)NC(=O)[C@H](Cc1ccc(O)cc1)N=C(N)N | 0.2 mg/kg | 1 | < 100 nM | 0.62 mg/kg | 14% | Inhibition [4]: 0%
CC(=O)O.CCN(CCc1ccc(Br)cc1)C(=O)CNC(=O)[C@@H](CCCN=C(N)N)NC(=O)[C@H](Cc1ccc(O)cc1)N=C(N)N | 3.4 mg/kg | 1.5 | 216 nM | 0.35 mg/kg | 15% | Inhibition [7]: 0%
CC(=O)O.CCN(CCc1ccccc1F)C(=O)CNC(=O)[C@@H](CCCN=C(N)N)NC(=O)[C@H](Cc1ccc(O)cc1)N=C(N)N | 0.9 mg/kg | 9.8 | 24.6 nM | 0.17 mg/kg | – | ED50 [8]: 22.2 mg/kg; ED50 [9]: ~50 mg/kg
CC(=O)O.CCN(Cc1ccc(F)cc1)C(=O)CNC(=O)[C@@H](CCCN=C(N)N)NC(=O)[C@H](Cc1ccc(O)cc1)N=C(N)N | – | 6.4 | 46 nM | 0.32 mg/kg | 12% | ED50 [1]: 1.7 mg/kg; Inhibition [4]: 0%
CC(=O)O.CCN(CCc1ccc(S(N)(=O)=O)cc1)C(=O)CNC(=O)[C@@H](CCCN=C(N)N)NC(=O)[C@H](Cc1ccc(O)cc1)N=C(N)N | – | – | 4900 nM | – | – | Inhibition [10]: 0%
CC(=O)O.CCN(CCc1cccc2ccccc12)C(=O)CNC(=O)[C@@H](CCCN=C(N)N)NC(=O)[C@H](Cc1ccc(O)cc1)N=C(N)N | 1.4 mg/kg | – | 30 nM | – | 0% | Inhibition [4]: 0%
CC(=O)O.CCN(CCc1ccc(Br)cc1)C(=O)CNC(=O)[C@@H](CCCN=C(N)N)NC(=O)[C@@H](N)Cc1ccc(O)cc1 | – | – | < 100 nM | – | 0% | Inhibition [11]: 10%; Inhibition [12]: 0%; Inhibition [13]: 0%
CC(=O)O.CCN(CCc1ccc(S(N)(=O)=O)cc1)C(=O)CNC(=O)[C@@H](CCCN=C(N)N)NC(=O)[C@@H](N)Cc1ccc(O)cc1 | – | – | 11000 nM | – | – | Inhibition [13]: 0%
CC(=O)O.CCN(CCc1ccc([N+](=O)[O-])o1)C(=O)CNC(=O)[C@@H](CCCN=C(N)N)NC(=O)[C@@H](N)Cc1ccc(O)cc1 | – | – | – | – | 0% | Inhibition [11]: 0%
CC(=O)O.CCN(Cc1ccccc1[N+](=O)[O-])C(=O)CNC(=O)[C@@H](CCCN=C(N)N)NC(=O)[C@@H](N)Cc1ccc(O)cc1 | 60.3 mg/kg | 2.8 | 522 nM | 6.1 mg/kg | – | Inhibition [14]: 0%
CC(=O)O.CCN(CCc1ccccc1F)C(=O)CNC(=O)[C@@H](CCCN=C(N)N)NC(=O)[C@@H](N)Cc1ccc(O)cc1 | 13.7 mg/kg | 13.3 | 22 nM | 0.3 mg/kg | – | Inhibition [7]: 0%; Inhibition [15]: 0%
CC(=O)O.CCN(Cc1ccc(F)cc1)C(=O)CNC(=O)[C@@H](CCCN=C(N)N)NC(=O)[C@@H](N)Cc1ccc(O)cc1 | 10.4 mg/kg | 3.9 | 63.8 nM | 0.09 mg/kg | – | Inhibition [16]: 0%
CC(=O)O.CCN(CCc1cccs1)C(=O)CNC(=O)[C@@H](CCCN=C(N)N)NC(=O)[C@@H](N)Cc1ccc(O)cc1 | – | – | – | – | 21% | Inhibition [11]: 0%
CC(=O)O.CCN(CCc1ccc([N+](=O)[O-])cc1)C(=O)CNC(=O)[C@@H](CCCN=C(N)N)NC(=O)[C@@H](N)Cc1ccc(O)cc1 | 17.5 mg/kg | 4.5 | 48.6 nM | 3.1 mg/kg | – | Inhibition [12]: 0%; ED50 [9]: 43.5 mg/kg
CC(=O)O.CCN(CCCc1ccc([N+](=O)[O-])cc1)C(=O)CNC(=O)[C@@H](CCCN=C(N)N)NC(=O)[C@@H](N)Cc1ccc(O)cc1 | – | – | 1800 nM | – | – | Inhibition [10]: 0%
CC(=O)O.CCN(CCc1ccc(Cl)c(Cl)c1)C(=O)CNC(=O)[C@@H](CCCN=C(N)N)NC(=O)[C@@H](N)Cc1ccc(O)cc1 | 4.7 mg/kg | 0.5 | 12.5 nM | – | 0% | Inhibition [17]: 0%; Inhibition [12]: ~100%
CC(=O)O.CCN(CCc1ccccc1[N+](=O)[O-])C(=O)CNC(=O)[C@@H](CCCN=C(N)N)NC(=O)[C@@H](N)Cc1ccc(O)cc1 | 31 mg/kg | 6.4 | 118 nM | 2.7 mg/kg | – | Inhibition [16]: 0%; Inhibition [15]: 0%
CC(=O)O.CCN(CCc1ccncc1)C(=O)CNC(=O)[C@@H](CCCN=C(N)N)NC(=O)[C@@H](N)Cc1ccc(O)cc1 | – | – | 569 nM | – | – | Inhibition [18]: 0%
CC(=O)O.CCN(CCc1ccc2ccccc2c1)C(=O)CNC(=O)[C@@H](CCCN=C(N)N)NC(=O)[C@@H](N)Cc1ccc(O)cc1 | – | – | – | – | 0% | Inhibition [11]: 27%
CC(=O)O.CCN(Cc1ccc(-c2ccccc2)cc1)C(=O)CNC(=O)[C@@H](CCCN=C(N)N)NC(=O)[C@@H](N)Cc1ccc(O)cc1 | – | – | – | – | 0% | Inhibition [11]: 13%
CC(=O)O.CCN(CCc1ccco1)C(=O)CNC(=O)[C@@H](CCCN=C(N)N)NC(=O)[C@@H](N)Cc1ccc(O)cc1 | – | – | – | – | 0% | Inhibition [11]: 0%
CC(=O)O.CCN(Cc1ccccc1F)C(=O)CNC(=O)[C@@H](CCCN=C(N)N)NC(=O)[C@@H](N)Cc1ccc(O)cc1 | 31.1 mg/kg | 8 | 325 nM | 1.1 mg/kg | – | Inhibition [4]: 0%
CC(=O)O.CCN(CCc1cccc2ccccc12)C(=O)CNC(=O)[C@@H](CCCN=C(N)N)NC(=O)[C@@H](N)Cc1ccc(O)cc1 | 1.4 mg/kg | – | 75.9 nM | – | 31% | Inhibition [4]: 0%
CC(=O)O.CCN(Cc1ccccc1[N+](=O)[O-])C(=O)CNC(=O)[C@@H](CCCN=C(N)N)NC(=O)[C@H](Cc1ccc(O)cc1)N=C(N)N | 4 mg/kg | 11 | 244 nM | 1.1 mg/kg | 14% | Inhibition [4]: 0%
CC(=O)O.CCN(CCc1ccc([N+](=O)[O-])o1)C(=O)CNC(=O)[C@@H](CCCN=C(N)N)NC(=O)[C@H](Cc1ccc(O)cc1)N=C(N)N | – | – | – | – | 15% | Inhibition [11]: 17%
